Assay results reported in ChEMBL document CHEMBL5137109, “Tunable Cysteine-Targeting Electrophilic Heteroaromatic Warheads Induce Ferroptosis” (J Med Chem, 2022).
Active and inactive are the calls of the source. The rule behind the calls is not given here.

Columns and labels:
NCI-H522 [1] = test: Cytotoxicity against human NCI-H522 cells assessed as reduction in cell viability incubated for 3 days by methylene blue staining based analysis; type: functional; conditions: NCI-H522, 72 h
HCT-116 = test: Cytotoxicity against human HCT-116 cells assessed as reduction in cell viability incubated for 3 days by methylene blue staining based analysis; type: functional; conditions: HCT-116, 72 h
NCI-H522 [2] = test: Induction of lipid peroxidation in human NCI-H522 cells assessed as increase in C11-BODIPY oxidation at 40 uM incubated for 6 hrs by flow cytometry; type: functional, cell-based
Summary of the method: (§1)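 NCI-H522 cells (~70% density) plated in dishes overnight, then treated with compound or DMSO plus C11-BODIPY 581/591 (1 μM) added at treatment. After 3 h or 6 h, cells washed, trypsinized, resuspended in PBS with 2% FBS and analysed by flow cytometry (preferably 20×10³ cells). Oxidation compared with DMSO treatment.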

[3] = Selectivity ratio of IC50 for human HCT-116 cells to IC50 for human NCI-H522 cells by methylene blue staining based analysis; type: functional
NCI-H522 [4] = test: Induction of lipid peroxidation in human NCI-H522 cells assessed as increase in C11-BODIPY oxidation at 10 uM incubated for 3 hrs by flow cytometry; type: functional, cell-based
Summary of the method: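 NCI-H522 cells at ~70% density, plated overnight, treated with compound or DMSO together with C11-BODIPY 581/591 (1 μM) for 3 h or 6 h. Cells then PBS-washed, trypsinised, resuspended in PBS with 2% FBS and read by flow cytometry, preferably 20*10³ cells. Oxidation compared with DMSO treatment.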

NCI-H522 [5] = test: Induction of lipid peroxidation in human NCI-H522 cells assessed as increase in C11-BODIPY oxidation at 5 uM incubated for 3 hrs by flow cytometry; type: functional, cell-based; summary of the method: as §1
NCI-H522 [6] = test: Induction of lipid peroxidation in human NCI-H522 cells assessed as increase in C11-BODIPY oxidation at 30 uM incubated for 6 hrs by flow cytometry; type: functional, cell-based; summary of the method: as §1
[7] = Cytotoxicity against human WI-38 cells assessed as reduction in cell viability incubated for 3 days by methylene blue staining based analysis; type: toxicity
[8] = Cytotoxicity against mouse MEF cells assessed as reduction in cell viability incubated for 3 days by methylene blue staining based analysis; type: toxicity
MDA-MB-231 = test: Cytotoxicity against human MDA-MB-231 cells assessed as reduction in cell viability incubated for 3 days by methylene blue staining based analysis; type: functional; conditions: MDA-MB-231, 72 h
U2OS = test: Cytotoxicity against human U2OS cells assessed as reduction in cell viability incubated for 3 days by methylene blue staining based analysis; type: functional; conditions: 72 h
HeLa = test: Cytotoxicity against human HeLa cells assessed as reduction in cell viability incubated for 3 days by methylene blue staining based analysis; type: functional; conditions: 72 h
NCI-H522 [9] = test: Cytotoxicity against human NCI-H522 cells assessed as reduction in cell viability incubated for 3 days in presence of ferroptosis inhibitor, liproxstatin-1 by methylene blue staining based analysis; type: functional; conditions: NCI-H522, 72 h
Summary of the method: (§2)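 NCI-H522 cells seeded at 25×10³/well (n=3), adhered overnight, then exposed to compound with or without liproxstatin-1 (0.25 μM). After 3 days, methylene blue staining with HCl elution and A668. Results given as % relative to DMSO control, mean ± SD, n=3, one-way ANOVA. Fold change is IC50 (with liproxstatin-1)/IC50 (alone).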

[10] = Ratio of IC50 for cytotoxicity against human NCI-H522 cells in presence of ferroptosis inhibitor, liproxstatin-1 to IC50 for cytotoxicity against human NCI-H522 cells; type: functional
Summary of the method: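 NCI-H522 cells, 25*10³/well (n=3), plated overnight, treated with compound with or without Liproxstatin-1 (0.25 μM). After 3 days, methylene blue in 50% ethanol fix/stain 30 min RT, dye dissolved in 0.1N HCl, A668. Fold change = IC₅₀ with Liproxstatin-1 / IC₅₀ without.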

MDA-MB-468 = test: Cytotoxicity against human MDA-MB-468 cells assessed as reduction in cell viability incubated for 3 days by methylene blue staining based analysis; type: functional; conditions: MDA-MB-468, 72 h
HT-1080 = test: Cytotoxicity against human HT-1080 cells assessed as reduction in cell viability incubated for 3 days by methylene blue staining based analysis; type: functional; conditions: HT-1080, 72 h
NCI-H522 [11] = test: Induction of lipid peroxidation in human NCI-H522 cells assessed as increase in C11-BODIPY oxidation at 20 uM incubated for 6 hrs by flow cytometry; type: functional, cell-based; summary of the method: as §1
NCI-H522 [12] = test: Cytotoxicity against human NCI-H522 cells assessed as time required to cause 50% irreversible cell death treated with compound followed by washing for every 30 mins for 6 hrs by methylene blue staining based analysis; type: functional
Summary of the method: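 NCI-H522 cells, 5*10³/well (n=3), plated overnight, then treated with compound or DMSO. Wells washed immediately after treatment and then at 30-min intervals up to 6 h; last wells not washed. Methylene blue in 50% ethanol fix/stain 30 min RT, dye dissolved in 0.1N HCl, A668. Each point taken as % survival of matching DMSO-treated cells.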

NCI-H522 [13] = test: Induction of lipid peroxidation in human NCI-H522 cells assessed as increase in C11-BODIPY oxidation at 10 uM incubated for 6 hrs by flow cytometry; type: functional, cell-based; summary of the method: as §1
NCI-H522 [14] = test: Cytotoxicity against human NCI-H522 cells assessed as reduction in cell survival at 4.5 uM incubated for 3 days in presence of ferroptosis inhibitor, liproxstatin-1 by methylene blue staining based analysis; type: functional; conditions: time 3.0 day; summary of the method: as §2
NCI-H522 [15] = test: Induction of lipid peroxidation in human NCI-H522 cells assessed as increase in C11-BODIPY oxidation at 5 uM incubated for 6 hrs by flow cytometry; type: functional, cell-based; summary of the method: as §1
NCI-H522 [16] = test: Cytotoxicity against human NCI-H522 cells assessed as reduction in cell survival at 2 uM incubated for 3 days in presence of ferroptosis inhibitor, liproxstatin-1 by methylene blue staining based analysis; type: functional; conditions: time 3.0 day; summary of the method: as §2

Row | Compound | IC50 (NCI-H522 [1]) [µM] | IC50 (HCT-116) [µM] | Ratio IC50 [3] | further results
1 | Brc1nc2ccccc2o1 | > 40 | > 40 | – | –
2 | C#Cc1ncccn1 | > 40 | > 40 | – | –
3 | c1ccc2ocnc2c1 [BENZO[D]OXAZOLE] | > 40 | > 40 | – | –
4 | C#Cc1nc2ccccc2n1C | 8.14 | 19.4 | 2.37 | Activity (NCI-H522 [2]): Active
5 | C=Cc1nc2ccccc2s1 | > 40 | > 40 | – | –
6 | C#Cc1nc2ccccc2[se]1 | 2.17 | 25 | 11.5 | Activity (NCI-H522 [4]): Active
7 | CC#Cc1nc2ccccc2s1 | > 40 | > 40 | – | –
8 | Brc1nc2ccccc2s1 | > 40 | > 40 | – | –
9 | C#Cc1nc(C(=O)Nc2ccccc2)cs1 | 0.66 | 4.88 | 7.39 | Activity (NCI-H522 [5]): Active
10 | Ic1nc2ccccc2o1 | 11.7 | > 40 | 3.41 | –
11 | C#Cc1nc(-c2ccccc2)cs1 | 5.65 | > 40 | >7.07 | Activity (NCI-H522 [6]): Active
12 | C=Cc1sc(-c2ccc(F)cc2)nc1C(=O)OCC | > 40 | > 40 | – | –
13 | C#CC(=O)N1CCN(C(c2ccc(Cl)cc2)c2ccc(Cl)cc2)CC1 | 1.13 | 3.8 | – | IC50 at 3 days [7]: 0.5 µM; IC50 at 3 days [8]: 0.082 µM; IC50 (MDA-MB-231): 0.038 µM; IC50 (U2OS): 0.638 µM; IC50 (HeLa): 0.303 µM; IC50 (NCI-H522 [9]): 2.88 µM; Ratio IC50 [10]: 2.55; IC50 (MDA-MB-468): 0.065 µM; IC50 (HT-1080): 0.376 µM
14 | C#Cc1nc(C(=O)OCC)cs1 | 2.67 | > 40 | >14.98 | Activity (NCI-H522 [11]): Active
15 | C#Cc1nc(/C=C/C(=O)N2CCN(C(c3ccc(Cl)cc3)c3ccc(Cl)cc3)CC2)cs1 | 0.006 | – | – | –
16 | COC(=O)c1ccc([C@H]2c3[nH]c4ccccc4c3CC(C(=O)OC)N2C(=O)CCl)cc1 (some centres undefined) | – | – | – | IT50 (NCI-H522 [12]): 1.33 h
17 | N#Cc1nccs1 | > 40 | > 40 | – | –
18 | CC#CC1=Nc2ccccc2C(C)(C)O1 | 8.4 | > 40 | >4.76 | Activity (NCI-H522 [2]): Active
19 | C#Cc1nc2ccccc2o1 | 1.26 | 11.6 | 9.12 | Activity (NCI-H522 [13]): Active
20 | Cn1cnc2ccccc21 | > 40 | > 40 | – | –
21 | C=Cc1nc2ccccc2n1C | 2.34 | 9.5 | 4.05 | Activity (NCI-H522 [14]): Active
22 | Brc1nc2ccccc2[se]1 | > 40 | > 40 | – | –
23 | C#Cc1nc(C(=O)Nc2ccc(OC)cc2)cs1 | 0.67 | 8.39 | 12.52 | Activity (NCI-H522 [5]): Active
24 | C#Cc1ccccn1 | > 40 | > 40 | – | –
25 | Ic1nc2ccccc2s1 | > 40 | > 40 | – | –
26 | C#CCNC(=O)c1cscn1 | > 40 | > 40 | – | –

Row | Compound | IC50 (NCI-H522 [1]) [µM] | IC50 (HCT-116) [µM] | Ratio IC50 [3] | further results
27 | C#Cc1nc(C(=O)N2CCN(c3ccc(F)cc3)CC2)cs1 | 0.064 | – | – | –
28 | Ic1nc2ccccc2[se]1 | > 40 | > 40 | – | –
29 | C#CC1=Nc2ccccc2C(C)(C)O1 | 0.89 | 5.61 | 6.3 | Activity (NCI-H522 [15]): Active
30 | c1ccc2[se]cnc2c1 | > 40 | > 40 | – | –
31 | O=C(CCl)N1CCN(C(c2ccc(Cl)cc2)c2ccc(Cl)cc2)CC1 | 0.752 | 1.64 | – | IC50 at 3 days [7]: 1.74 µM; IC50 at 3 days [8]: 0.352 µM; IC50 (MDA-MB-231): 0.494 µM; IC50 (U2OS): 1.71 µM; IC50 (HeLa): 2.11 µM; IC50 (NCI-H522 [9]): 3.1 µM; Ratio IC50 [10]: 4.12; IC50 (MDA-MB-468): 1.75 µM; IC50 (HT-1080): 0.302 µM
32 | c1ccc2scnc2c1 [BENZO[D]THIAZOLE] | > 40 | > 40 | – | –
33 | C#CCNC1CCC(c2csc(C#C)n2)=C1C (centres undefined) | 2.51 | > 40 | – | Activity (NCI-H522 [11]): Active
34 | C#Cc1nc(C(=O)N2CCN(c3ccc(Cl)cc3)CC2)cs1 | 0.028 | – | – | –
35 | Cn1c(Br)nc2ccccc21 | > 40 | > 40 | – | –
36 | C#Cc1csc(Br)n1 | > 40 | > 40 | – | –
37 | C#CCNC(=O)c1csc(Br)n1 | > 40 | > 40 | – | –
38 | C#Cc1nc(C(=O)N2CCN(CC)CC2)cs1 | > 1 | – | – | –
39 | Cc1onc(C(=O)N2CCN(C(c3ccc(Cl)cc3)c3ccc(Cl)cc3)CC2)c1[N+](=O)[O-] | 0.044 | > 1 | – | IC50 at 3 days [7]: 0.06 µM; IC50 at 3 days [8]: 0.016 µM; IC50 (MDA-MB-231): 0.02 µM; IC50 (U2OS): 0.822 µM; IC50 (HeLa): 0.253 µM; IC50 (NCI-H522 [9]): 34.5 µM; Ratio IC50 [10]: 784.431; IC50 (MDA-MB-468): 0.066 µM; IC50 (HT-1080): 0.022 µM
40 | C=Cc1nc2ccccc2[se]1 | 12.2 | > 40 | >3.27 | –
41 | C#Cc1nc(C(=O)Nc2ccc(Cl)cc2)cs1 | 0.54 | 15.9 | 29.4 | Activity (NCI-H522 [15]): Active
42 | CC#Cc1nc(C(=O)OCC)cs1 | > 40 | > 40 | – | –
43 | C=Cc1nc(C(=O)OCC)cs1 | > 40 | > 40 | – | –
44 | C=Cc1csc(Br)n1 | > 40 | > 40 | – | –
45 | Cn1c(I)nc2ccccc21 | 1.02 | 17.5 | 17.16 | Activity (NCI-H522 [16]): Active
46 | C#Cc1nc(/C=C/C(=O)Nc2ccc(Cl)cc2)cs1 | 0.37 | 23.2 | 62.64 | Activity (NCI-H522 [5]): Active
47 | CCOC(=O)c1csc(C#Cc2ccccc2)n1 | > 40 | > 40 | – | –
48 | C#Cc1nc(C(=O)N2CCN(c3ccc(C(F)(F)F)cc3)CC2)cs1 | 0.037 | – | – | –
49 | C#Cc1nccs1 | > 40 | > 40 | – | –
50 | C=Cc1nc2ccccc2o1 | > 40 | > 40 | – | –
51 | C#Cc1sc(-c2ccc(F)cc2)nc1C(=O)OCC | 3.53 | > 40 | 11.33 | Activity (NCI-H522 [11]): Active
